# Laboratory results as given in ChEMBL document CHEMBL4706708, “Improving the solubility of anti-proliferative thieno[2,3-b]quinoline-2-carboxamides” (Bioorg Med Chem, 2021).
# Experiments:
# [1] = system: MDA-MB-231; experiment: Antiproliferative activity against human MDA-MB-231 cells assessed as cell growth at 1 uM measured after 3 days by [3H]-thymidine incorporation assay relative to control; format: functional; conditions: MDA-MB-231, 72 h, time 3 day, read-out: Activity
# Outline: (§1)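 HCT116 and MDA-MB-231 cells from ATCC, seeded at 3000 cells/well, exposed to inhibitor for three days; 0.04 µCi 3H-thymidine added per well 5 h before harvest onto glass fibre filters, incorporation counted by scintillation and expressed relative to untreated controls. Triplicate wells, at least two independent experiments. Single-point screen at 1 µM; IC50 determined from varying concentrations.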
# [2] = system: HCT-116; experiment: Antiproliferative activity against human HCT-116 cells assessed as cell growth at 1 uM measured after 3 days by [3H]-thymidine incorporation assay relative to control; format: functional; conditions: HCT-116, 72 h, time 3 day, read-out: Activity; outline: as §1
# [3] = Thermodynamic solubility of compound in water measured after 15 mins RP-HPLC analysis; format: physicochemical; conditions: read-out: Therm_solubility
SMILES,growth at 1 µM [1] [%],growth at 1 µM [2] [%],solubility thermodynamic at 0.25 h [3] [µg/mL]
CC(=O)c1cc2c(N)c(C(=O)Nc3cccc4cnccc34)sc2nc1C,99.8,111,
Cc1nc2sc(C(=O)Nc3cccc4cnccc34)c(N)c2cc1C(C)O (stereo not drawn),102,110,7.55
Nc1c(C(=O)Nc2ccccc2Cl)sc2nc3c(cc12)CN(Cc1ccccc1)CC3,99.8,99.4,1.06
Cc1nc2sc(C(=O)Nc3ccc4c(c3)OCCO4)c(N)c2cc1C(C)O (stereo not drawn),105,94.9,0.27
Nc1c(C(=O)Nc2ccncc2)sc2nc3c(cc12)C(=O)CCC3,108,110,1.54
CC(=O)c1cc2c(N)c(C(=O)Nc3cccc(Cl)c3)sc2nc1C,102,101,1.52
Nc1c(C(=O)Nc2cccc3ncccc23)sc2nc3c(cc12)CN(Cc1ccccc1)CC3,91.3,104,0.62
COc1ccc(NC(=O)c2sc3nc4c(cc3c2N)CN(C)CC4)cc1,90.3,98.9,2.17
Nc1c(C(=O)Nc2cccc3cccnc23)sc2nc3c(cc12)C(=O)CCC3,99.2,101,0.44
COc1ccc(NC(=O)c2sc3nc4c(cc3c2N)COCC4)cc1,83.9,80.1,3.19
Cc1nc2sc(C(=O)Nc3cncc4ccccc34)c(N)c2cc1C(C)O (stereo not drawn),106,109,
Nc1c(C(=O)Nc2cccc3c2OCCO3)sc2nc3c(cc12)C(=O)CCC3,17.8,18.6,0.12
CC(=O)c1cc2c(N)c(C(=O)Nc3ccncc3)sc2nc1C,97.2,103,0.45
Cc1ccccc1NC(=O)c1sc2nc(C)c(C(C)O)cc2c1N (stereo not drawn),97.9,99.9,29.5
Nc1c(C(=O)Nc2ccnc3ccccc23)sc2nc3c(cc12)CN(Cc1ccccc1)CC3,104,82.8,3.83
Nc1c(C(=O)Nc2cccc3cnccc23)sc2nc3c(cc12)CN(Cc1ccccc1)CC3,108,110,1.12
Nc1c(C(=O)Nc2cccc3ccncc23)sc2nc3c(cc12)CN(Cc1ccccc1)CC3,108,103,2.79
Nc1c(C(=O)Nc2cccc3cnccc23)sc2nc3c(cc12)C(=O)CCC3,107,103,1.67
Nc1c(C(=O)Nc2ccc3c(c2)OCCO3)sc2nc3c(cc12)C(=O)CCC3,102,76.2,0.32
CC(=O)c1cc2c(N)c(C(=O)Nc3ccc4c(c3)OCCO4)sc2nc1C,103,104,0.19
Nc1c(C(=O)Nc2ccnc3ccccc23)sc2nc3c(cc12)C(=O)CCC3,107,101,0.64
Nc1c(C(=O)Nc2cccc3c2OCCO3)sc2nc3c(cc12)CN(Cc1ccccc1)CC3,89.3,88.2,2.1
COc1cccc(NC(=O)c2sc3nc4c(cc3c2N)CN(Cc2ccccc2)CC4)c1C,106,101,1.89
Nc1c(C(=O)Nc2cccc3ccccc23)sc2nc3c(cc12)COCC3,78.3,100,4
CC(=O)c1cc2c(N)c(C(=O)Nc3cccc4ncccc34)sc2nc1C,98.7,93,1.3
Cc1nc2sc(C(=O)Nc3ccccc3)c(N)c2cc1C(C)O (stereo not drawn),107,95.3,3.51
Nc1c(C(=O)Nc2cccc3ccncc23)sc2nc3c(cc12)C(=O)CCC3,115,98.1,1.94
Cc1nc2sc(C(=O)Nc3cccc4ccncc34)c(N)c2cc1C(C)O (stereo not drawn),94.6,83.1,10.1
Cc1ccccc1NC(=O)c1sc2nc3c(cc2c1N)CN(C)CC3,95.3,101,5.61
CC(=O)c1cc2c(N)c(C(=O)Nc3cccc4cccnc34)sc2nc1C,86.7,97,3
